Test results as given in ChEMBL document CHEMBL1126958, “Quinolinecarboxylic acids. 3. Synthesis and antibacterial evaluation of 2-substituted-7-oxo-2,3-dihydro-7H-pyrido[1,2,3-de] [1,4]benzothiazine-6-carboxylic acids related to rufloxacin” (J Med Chem, 1993).
Converted amounts (≈) assume the structure as drawn.

test system: Enterobacter cloacae; test: Minimal inhibitory concentration against Enterobacter cloacae OMNFI174 strain; type: functional; conditions: not given
Procedure, shortened: (§1)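 Agar dilution on TSA agar; compounds added by 2-fold dilution to melted medium at 50 °C just before pouring. Organisms stored at –80 °C, diluted in peptonated water to 1–2 × 10^7 CFU, applied with multipoint inoculator. MIC = lowest concentration preventing visible growth after 24 h at 35 °C.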

MIC [µg/mL] | Compound
8 (≈ 20.3 µM) | O=C(O)c1cn2c3c(c(Cl)c(F)cc3c1=O)SC(c1ccc(F)cc1)C2 (stereo not drawn)
> 64 | O=C(O)c1cn2c3c(c(Cl)c(F)cc3c1=O)SC(c1cccc(F)c1)C2 (stereo not drawn)
> 64 | CC1Cn2cc(C(=O)O)c(=O)c3cc(F)c(N4CCN(c5ccc(F)cc5)CC4)c(c32)S1 (stereo not drawn)
> 64 | CC1Cn2cc(C(=O)O)c(=O)c3cc(F)c(N4CCN(Cc5ccccc5C(F)(F)F)CC4)c(c32)S1 (stereo not drawn)

Compound | MIC [µg/mL]
CC1Cn2cc(C(=O)O)c(=O)c3cc(F)c(N4CCNCC4)c(c32)S1 (stereo not drawn) | 16 (≈ 44 µM)

test system: not listed separately; test: Urinary excretion in rat after 8-24 hours of oral administration at 50 mg/kg; type: ADME, organism-based; design: dose 50 mg/kg, route oral; conditions: urine
Procedure, shortened: (§2)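 Fasted male Wistar rats, three per group, dosed orally at 50 mg/kg. Urine collected over 0-4, 4-8 and 8-24 h, diluted 1:100 in ultrapure water, then treated with water and 70% perchloric acid, vortexed and centrifuged. Supernatant analysed by HPLC with pH 2.8 KH2PO4/phosphoric acid mobile phase. Result given as % of administered dose excreted.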

Compound | dose excreted [%]
CC1Cn2cc(C(=O)O)c(=O)c3cc(F)c(N4CCNCC4)c(c32)S1 (stereo not drawn) | 3.12

test system: not listed separately; test: Urinary excretion in rat after 0-4 hours of oral administration at 50 mg/kg; type: ADME, organism-based; design: dose 50 mg/kg, route oral; conditions: urine; procedure, shortened: as §2

Compound | dose excreted [%]
CC1Cn2cc(C(=O)O)c(=O)c3cc(F)c(N4CCNCC4)c(c32)S1 (stereo not drawn) | 0.37

test system: Klebsiella pneumoniae; test: Minimal inhibitory concentration against Klebsiella pneumoniae ATCC 10031 strain; type: functional; conditions: not given; procedure, shortened: as §1

MIC [µg/mL] | Compound
0.25 (≈ 0.635 µM) | O=C(O)c1cn2c3c(c(Cl)c(F)cc3c1=O)SC(c1ccc(F)cc1)C2 (stereo not drawn)
2 (≈ 5.08 µM) | O=C(O)c1cn2c3c(c(Cl)c(F)cc3c1=O)SC(c1cccc(F)c1)C2 (stereo not drawn)
> 64 | CC1Cn2cc(C(=O)O)c(=O)c3cc(F)c(N4CCN(c5ccc(F)cc5)CC4)c(c32)S1 (stereo not drawn)
8 (≈ 15.3 µM) | CC1Cn2cc(C(=O)O)c(=O)c3cc(F)c(N4CCN(Cc5ccccc5C(F)(F)F)CC4)c(c32)S1 (stereo not drawn)

Compound | MIC [µg/mL]
CC1Cn2cc(C(=O)O)c(=O)c3cc(F)c(N4CCNCC4)c(c32)S1 (stereo not drawn) | 2 (≈ 5.5 µM)

test system: not listed separately; test: Urinary excretion in rat after 4-8 hours of oral administration at 50 mg/kg; type: ADME, organism-based; design: dose 50 mg/kg, route oral; conditions: urine; procedure, shortened: as §2

Compound | dose excreted [%]
CC1Cn2cc(C(=O)O)c(=O)c3cc(F)c(N4CCNCC4)c(c32)S1 (stereo not drawn) | 1.92

test system: Enterococcus faecalis; test: Minimal inhibitory concentration against Streptococcus faecalis LEP strain; type: functional; conditions: not given; procedure, shortened: as §1

MIC [µg/mL] | Compound
8 (≈ 20.3 µM) | O=C(O)c1cn2c3c(c(Cl)c(F)cc3c1=O)SC(c1ccc(F)cc1)C2 (stereo not drawn)
32 (≈ 81.3 µM) | O=C(O)c1cn2c3c(c(Cl)c(F)cc3c1=O)SC(c1cccc(F)c1)C2 (stereo not drawn)
4 (≈ 8.74 µM) | CC1Cn2cc(C(=O)O)c(=O)c3cc(F)c(N4CCN(c5ccc(F)cc5)CC4)c(c32)S1 (stereo not drawn)
> 64 | CC1Cn2cc(C(=O)O)c(=O)c3cc(F)c(N4CCN(Cc5ccccc5C(F)(F)F)CC4)c(c32)S1 (stereo not drawn)

Compound | MIC [µg/mL]
CC1Cn2cc(C(=O)O)c(=O)c3cc(F)c(N4CCNCC4)c(c32)S1 (stereo not drawn) | > 64

test system: not listed separately; test: Minimal inhibitory concentration against Shigella enteritidis strain; type: functional; conditions: not given; procedure, shortened: as §1

MIC [µg/mL] | Compound
> 64 | O=C(O)c1cn2c3c(c(Cl)c(F)cc3c1=O)SC(c1ccc(F)cc1)C2 (stereo not drawn)
> 64 | O=C(O)c1cn2c3c(c(Cl)c(F)cc3c1=O)SC(c1cccc(F)c1)C2 (stereo not drawn)
> 64 | CC1Cn2cc(C(=O)O)c(=O)c3cc(F)c(N4CCN(c5ccc(F)cc5)CC4)c(c32)S1 (stereo not drawn)
> 64 | CC1Cn2cc(C(=O)O)c(=O)c3cc(F)c(N4CCN(Cc5ccccc5C(F)(F)F)CC4)c(c32)S1 (stereo not drawn)

Compound | MIC [µg/mL]
CC1Cn2cc(C(=O)O)c(=O)c3cc(F)c(N4CCNCC4)c(c32)S1 (stereo not drawn) | 8 (≈ 22 µM)

test system: Proteus vulgaris; test: Minimal inhibitory concentration against Proteus vulgaris CNUR6 strain; type: functional; conditions: not given; procedure, shortened: as §1

MIC [µg/mL] | Compound
> 64 | O=C(O)c1cn2c3c(c(Cl)c(F)cc3c1=O)SC(c1ccc(F)cc1)C2 (stereo not drawn)
> 64 | O=C(O)c1cn2c3c(c(Cl)c(F)cc3c1=O)SC(c1cccc(F)c1)C2 (stereo not drawn)
> 64 | CC1Cn2cc(C(=O)O)c(=O)c3cc(F)c(N4CCN(c5ccc(F)cc5)CC4)c(c32)S1 (stereo not drawn)
> 64 | CC1Cn2cc(C(=O)O)c(=O)c3cc(F)c(N4CCN(Cc5ccccc5C(F)(F)F)CC4)c(c32)S1 (stereo not drawn)

Compound | MIC [µg/mL]
CC1Cn2cc(C(=O)O)c(=O)c3cc(F)c(N4CCNCC4)c(c32)S1 (stereo not drawn) | > 64

test system: Pseudomonas aeruginosa; test: Minimal inhibitory concentration against Pseudomonas aeruginosa ATCC 9027 strain; type: functional; conditions: not given; procedure, shortened: as §1

MIC [µg/mL] | Compound
> 64 | O=C(O)c1cn2c3c(c(Cl)c(F)cc3c1=O)SC(c1ccc(F)cc1)C2 (stereo not drawn)
> 64 | O=C(O)c1cn2c3c(c(Cl)c(F)cc3c1=O)SC(c1cccc(F)c1)C2 (stereo not drawn)
> 64 | CC1Cn2cc(C(=O)O)c(=O)c3cc(F)c(N4CCN(c5ccc(F)cc5)CC4)c(c32)S1 (stereo not drawn)
> 64 | CC1Cn2cc(C(=O)O)c(=O)c3cc(F)c(N4CCN(Cc5ccccc5C(F)(F)F)CC4)c(c32)S1 (stereo not drawn)

Compound | MIC [µg/mL]
CC1Cn2cc(C(=O)O)c(=O)c3cc(F)c(N4CCNCC4)c(c32)S1 (stereo not drawn) | 64 (≈ 176 µM)

test system: Staphylococcus aureus; test: Minimal inhibitory concentration against […] aureus ATCC 6538 strain; type: functional; conditions: not given; procedure, shortened: as §1

MIC [µg/mL] | Compound
4 (≈ 10.2 µM) | O=C(O)c1cn2c3c(c(Cl)c(F)cc3c1=O)SC(c1ccc(F)cc1)C2 (stereo not drawn)
2 (≈ 5.08 µM) | O=C(O)c1cn2c3c(c(Cl)c(F)cc3c1=O)SC(c1cccc(F)c1)C2 (stereo not drawn)
8 (≈ 17.5 µM) | CC1Cn2cc(C(=O)O)c(=O)c3cc(F)c(N4CCN(c5ccc(F)cc5)CC4)c(c32)S1 (stereo not drawn)
> 64 | CC1Cn2cc(C(=O)O)c(=O)c3cc(F)c(N4CCN(Cc5ccccc5C(F)(F)F)CC4)c(c32)S1 (stereo not drawn)

Compound | MIC [µg/mL]
CC1Cn2cc(C(=O)O)c(=O)c3cc(F)c(N4CCNCC4)c(c32)S1 (stereo not drawn) | 8 (≈ 22 µM)

test system: Escherichia coli; test: Minimal inhibitory concentration against Escherichia coli ISF 432 strain; type: functional; conditions: not given; procedure, shortened: as §1

MIC [µg/mL] | Compound
0.25 (≈ 0.635 µM) | O=C(O)c1cn2c3c(c(Cl)c(F)cc3c1=O)SC(c1ccc(F)cc1)C2 (stereo not drawn)
2 (≈ 5.08 µM) | O=C(O)c1cn2c3c(c(Cl)c(F)cc3c1=O)SC(c1cccc(F)c1)C2 (stereo not drawn)
8 (≈ 17.5 µM) | CC1Cn2cc(C(=O)O)c(=O)c3cc(F)c(N4CCN(c5ccc(F)cc5)CC4)c(c32)S1 (stereo not drawn)
8 (≈ 15.3 µM) | CC1Cn2cc(C(=O)O)c(=O)c3cc(F)c(N4CCN(Cc5ccccc5C(F)(F)F)CC4)c(c32)S1 (stereo not drawn)

Compound | MIC [µg/mL]
CC1Cn2cc(C(=O)O)c(=O)c3cc(F)c(N4CCNCC4)c(c32)S1 (stereo not drawn) | 0.25 (≈ 0.688 µM)
